According to publication PMC5237703 (Acta Pharmaceutica Sinica. B, 2016):
Like-named read-outs stand apart in the source and are kept apart here.

How the values were obtained:
MCF-7 (breast cancer) = experiment: MTT cytotoxicity assay, MCF-7; format: cell-based, human; conditions: read-out: IC50 Breast MCF-7
In short: (§1)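 Media: EMEM for MCF-7, McCoy's 5a for SaOS-2, RPMI-1640 for K562, each with NaHCO3, sodium pyruvate, 10% fetal calf serum and 1% penicillin/streptomycin. Culture at 37 °C, humidified 5% CO2. Seeded 5×10^3 cells/well and exposed to graded test compound for 72 h. MTT for 4 h, DMSO solubilisation, A570. IC50 from percent survival; mean ± SD, 2–3 experiments in triplicate.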

[1] = test system: breast carcinoma cell line MDA-MB-231; experiment: MTT cytotoxicity assay, MDA-MB-231; format: cell-based; conditions: read-out: IC50 Breast MDAMB-231
In short: (§2)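 Cells grown as adherent monolayers in DMEM with 10% FBS at 37 °C under humidified 5% CO2. Cells were trypsin-harvested and seeded at 5×10^3 per well, then graded concentrations of test compound were added for 72 h. MTT (4 mg/mL solution) was added for 4 h, formazan dissolved in DMSO and A570 read. IC50 derived from percent survival; mean ± SD, 2–3 experiments in triplicate.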

[2] = test system: breast carcinoma cell line MDA-MB-468; experiment: MTT cytotoxicity assay, MDA-MB-468; format: cell-based; conditions: read-out: IC50 Breast MDAMB-468
In short: as §2

[3] = test system: prostatic cancer cell line DU-145; experiment: MTT cytotoxicity assay, DU-145; format: cell-based; conditions: read-out: IC50 Prostate DU-145
In short: as §2

[4] = test system: pancreatic cancer cell line PANC-1; experiment: MTT cytotoxicity assay, PANC-1; format: cell-based; conditions: read-out: IC50 Pancreas PANC-1
In short: as §2

[5] = test system: K562 (myelogenous leukemia); experiment: MTT cytotoxicity assay, K562; format: cell-based, human; conditions: read-out: IC50 Blood K562
In short: as §1

SaOS-2 (osteosarcoma) = experiment: MTT cytotoxicity assay, SaOS-2; format: cell-based, human; conditions: read-out: IC50 Bone SaoS2
In short: as §1

[6] = test system: colon carcinoma cell line HCT-15; experiment: MTT cytotoxicity assay, HCT-15; format: cell-based; conditions: read-out: IC50 Colon HCT15
In short: as §2

[7] = test system: Lung cancer cell line A549; experiment: MTT cytotoxicity assay, A549; format: cell-based
[8] = test system: human embryonic kidney cells HEK293; experiment: MTT cytotoxicity assay, HEK293; format: cell-based; conditions: read-out: IC50 Normal HEK293
In short: as §2

COX-1 = target: T1, COX-1 (Ovis aries, UniProt P05979); experiment: COX-1 inhibition, chromogenic TMPD oxidation assay; format: biochemical, Ram
T1 sequence (P05979 25-600): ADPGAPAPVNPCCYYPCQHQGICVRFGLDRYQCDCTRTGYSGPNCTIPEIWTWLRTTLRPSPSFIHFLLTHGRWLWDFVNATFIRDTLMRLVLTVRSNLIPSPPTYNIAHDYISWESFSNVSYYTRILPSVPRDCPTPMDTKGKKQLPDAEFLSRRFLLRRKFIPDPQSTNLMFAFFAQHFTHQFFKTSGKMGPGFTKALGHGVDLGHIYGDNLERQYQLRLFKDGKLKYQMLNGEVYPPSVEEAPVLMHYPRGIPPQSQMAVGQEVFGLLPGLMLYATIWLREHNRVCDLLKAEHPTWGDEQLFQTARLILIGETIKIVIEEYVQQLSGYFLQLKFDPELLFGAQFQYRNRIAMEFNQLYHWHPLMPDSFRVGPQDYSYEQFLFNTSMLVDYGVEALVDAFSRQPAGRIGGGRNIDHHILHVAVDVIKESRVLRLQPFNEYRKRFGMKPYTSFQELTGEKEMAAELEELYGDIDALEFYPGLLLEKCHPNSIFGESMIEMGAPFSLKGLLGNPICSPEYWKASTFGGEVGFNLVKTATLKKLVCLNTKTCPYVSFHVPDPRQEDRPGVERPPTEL

Recombinant human COX-2 = target: T2, Recombinant human COX-2 (Homo sapiens, UniProt P35354); experiment: biochemical; format: biochemical; conditions: for Selectivity ratio COX-2/COX-1: ratio of IC50 COX-2 to IC50 COX-1; for IC50: TMPD oxidation at 603 nm
T2 sequence (P35354 18-604): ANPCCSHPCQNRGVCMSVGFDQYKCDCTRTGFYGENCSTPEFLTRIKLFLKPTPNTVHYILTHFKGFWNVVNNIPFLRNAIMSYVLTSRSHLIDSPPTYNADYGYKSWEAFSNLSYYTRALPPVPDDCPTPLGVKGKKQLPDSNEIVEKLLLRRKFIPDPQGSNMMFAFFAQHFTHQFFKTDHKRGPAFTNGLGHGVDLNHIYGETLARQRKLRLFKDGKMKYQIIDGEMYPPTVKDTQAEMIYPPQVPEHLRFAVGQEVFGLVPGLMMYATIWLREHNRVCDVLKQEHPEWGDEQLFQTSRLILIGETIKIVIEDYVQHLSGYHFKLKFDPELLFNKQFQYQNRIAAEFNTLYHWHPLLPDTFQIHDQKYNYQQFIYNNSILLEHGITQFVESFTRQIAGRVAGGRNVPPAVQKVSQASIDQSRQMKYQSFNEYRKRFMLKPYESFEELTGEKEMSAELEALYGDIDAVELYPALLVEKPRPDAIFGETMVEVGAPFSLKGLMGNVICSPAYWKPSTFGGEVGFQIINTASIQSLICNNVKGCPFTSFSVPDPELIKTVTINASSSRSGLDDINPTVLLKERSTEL

mouse fibroblast KB-31 = experiment: MTT cytotoxicity assay, KB-31; format: cell-based; conditions: KB 3-1, 72 h, read-out: IC50 Mouse fibroblast KB-31
In short: as §2

[9] = MTT, 72 h incubation, non-cancerous cell line
[10] = read-out: IC50 COX-1, COX-1 from Ram seminal vesicles, TMPD oxidation at 603 nm
[11] = read-out: IC50 COX-2, recombinant human COX-2
[12] = Homo sapiens, A549, read-out: IC50 Lung A549
[13] = IC50 COX-2, recombinant human COX-2

| Compound | IC50 (MCF-7 (breast cancer); MTT, 72 h incubation) | IC50 ([1]; MTT, 72 h incubation) | IC50 ([2]; MTT, 72 h incubation) | IC50 ([3]; MTT, 72 h incubation) | IC50 ([4]; MTT, 72 h incubation) | IC50 ([5]; MTT, 72 h incubation) | Selectivity ratio COX-2/COX-1 (Recombinant human COX-2) | IC50 (MCF-7 (breast cancer); Homo sapiens, MCF7, 72 h) | IC50 ([1]; Homo sapiens, MDA-MB-231, 72 h) | IC50 ([2]; Homo sapiens, MDA-MB-468, 72 h) | IC50 ([3]; Homo sapiens, DU-145, 72 h) | IC50 ([4]; Homo sapiens, PANC-1, 72 h) | IC50 ([5]; Homo sapiens, K562, 72 h) | IC50 (SaOS-2 (osteosarcoma); Homo sapiens, SAOS-2, 72 h) | IC50 ([6]; Homo sapiens, HCT-15, 72 h) | IC50 [7, 12] | IC50 ([8]; Homo sapiens, HEK293, 72 h) | IC50 (mouse fibroblast KB-31) | IC50 (COX-1) | IC50 (Recombinant human COX-2; [13]) | other results |
| --- | --- | --- | --- | --- | --- | --- | --- | --- | --- | --- | --- | --- | --- | --- | --- | --- | --- | --- | --- | --- | --- |
| 4-(3-(4-Fluorophenyl)-3H-imidazo[4,5-b]pyridin-2-yl)-2-methoxyphenol [Compound 3d] | 72 µM | > 100 µM | > 100 µM | > 100 µM | > 100 µM | 57 µM | 0.60 |  |  |  |  |  |  |  |  |  |  |  |  |  | IC50 (SaOS-2 (osteosarcoma); MTT, 72 h incubation): 71.5 µM; IC50 ([6]; MTT, 72 h incubation): > 100 µM; IC50 ([7]; read-out: IC50 Lung A549, MTT): > 100 µM; IC50 [8, 9]: > 100 µM; IC50 (COX-1; [10]): 42.7 ± 2.5 µM; IC50 (Recombinant human COX-2; [11]): 25.6 ± 1 µM |
| 5-(3-(3,4-Dimethoxyphenyl)-3H-imidazo[4,5-b]pyridin-2-yl)-2-methoxyphenol [Compound 3h] | 53 µM | > 100 µM | > 100 µM | > 100 µM | 57.7 µM | 54.5 µM | 0.83 |  |  |  |  |  |  |  |  |  |  |  |  |  | IC50 (SaOS-2 (osteosarcoma); MTT, 72 h incubation): 59 µM; IC50 ([6]; MTT, 72 h incubation): 66.9 µM; IC50 ([7]; read-out: IC50 Lung A549, MTT): > 100 µM; IC50 [8, 9]: 80 µM; IC50 (COX-1; [10]): 18.5 µM; IC50 (Recombinant human COX-2; [11]): 15.4 ± 3.1 µM |
| 5-(3-(4-Fluorophenyl)-3H-imidazo[4,5-b]pyridin-2-yl)-2-methoxyphenol [Compound 3e] | 60 µM | > 100 µM | 78.8 µM | > 100 µM | > 100 µM | 53 µM | 16.58 |  |  |  |  |  |  |  |  |  |  |  |  |  | IC50 (SaOS-2 (osteosarcoma); MTT, 72 h incubation): 62.5 µM; IC50 ([6]; MTT, 72 h incubation): > 100 µM; IC50 ([7]; read-out: IC50 Lung A549, MTT): > 100 µM; IC50 [8, 9]: > 100 µM; IC50 (COX-1; [10]): 16.8 ± 0.1 µM; IC50 (Recombinant human COX-2; [11]): 279 ± 7.2 µM |
| Oc1cccc(-c2nc3cccnc3n2-c2ccc(F)cc2)c1 [Compound 3a, 3-(3-(4-Fluorophenyl)-3H-imidazo[4,5-b]pyridin-2-yl)phenol] |  |  |  |  |  |  | 3.59 | 61.5 µM | > 100 µM | > 100 µM | > 100 µM | > 100 µM | 49 µM | 64 µM | > 100 µM | > 100 µM | > 100 µM | > 100 µM | 10 ± 0.01 µM | 35.9 ± 2 µM |  |
| COc1cccc(-c2nc3cccnc3n2-c2ccc(F)cc2)c1 [Compound 3b, 3-(4-Fluorophenyl)-2-(3-methoxyphenyl)-3H-imidazo[4,5-b]pyridine] |  |  |  |  |  |  |  | 69 µM | > 100 µM | 66.5 µM | > 100 µM | > 100 µM | 46 µM | 67 µM | > 100 µM | > 100 µM | > 100 µM | 75 µM | 15 ± 0.13 µM |  |  |
| Fc1ccc(-n2c(-c3cccc(C(F)(F)F)c3)nc3cccnc32)cc1 [Compound 3c, 3-(4-Fluorophenyl)-2-(3-(trifluoromethyl)phenyl)-3H-imidazo[4,5-b]pyridine] |  |  |  |  |  |  | 0.42 | 44 µM | > 100 µM | > 100 µM | > 100 µM | > 100 µM | 42 µM | 52.5 µM | > 100 µM | > 100 µM | > 100 µM | > 100 µM | 36 ± 1.4 µM | 15.1 ± 0.9 µM |  |
| FC(F)(F)c1cccc(-c2nc3cccnc3n2-c2ccc(Cl)cc2)c1 [Compound 3f, 3-(4-Chlorophenyl)-2-(3-(trifluoromethyl)phenyl)-3H-imidazo[4,5-b]pyridine] |  |  |  |  |  |  | 0.42 | 49.9 µM | > 100 µM | > 100 µM | > 100 µM | > 100 µM | 43 µM | 53.5 µM | > 100 µM | > 100 µM | > 100 µM | > 100 µM | 21.8 ± 1.1 µM | 9.2 ± 0.02 µM | selectivity for COX-2 over COX-1 (Recombinant human COX-2; from IC50 values against COX-2 and COX-1): 2 fold |
| COc1cc(-c2nc3cccnc3n2-c2ccc(Cl)cc2)cc(OC)c1OC [Compound 3g, 3-(4-Chlorophenyl)-2-(3,4,5-trimethoxyphenyl)-3H-imidazo[4,5-b]pyridine] |  |  |  |  |  |  | 1.17 | 56 µM | > 100 µM | 69.3 µM | > 100 µM | 83.5 µM | 47 µM | 55 µM | > 100 µM | > 100 µM | > 100 µM | 64.4 µM | 19.1 ± 0.3 µM | 22.4 ± 2.5 µM |  |
